The list is not random: actives were taken first. Their share in the collection is about 3.8%.
KCNQ1 block: blocks the human KCNQ1 potassium channel | CHO-K1 KCNQ1, FluxOR thallium flux fluorescence; stronger effect = higher value | B-score at 10 µM | P51787 | AID 2642 | 310,000 tested, 1.3% active;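 active = compounds whose thallium flux B-score, printed positive for inhibition, exceeds three library SD while starting fluorescence stays within three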;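 also: channel opened by potassium depolarization with thallium stimulus after 20 min compound exposure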
Kir21 inh: blocks the mouse Kir2.1 inward-rectifier potassium channel; P35561; HEK293-Kir2.1, FluxOR thallium flux fluorescence; stronger effect = lower value; B-score at 10 µM; 310,000 tested, 0.85% active; AID 1672;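 active = fluorescence ratio B-score at or below minus 3 SD of library scores, with starting-brightness B-score within 2 SD, cut at about -4.2 in these data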;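 also: channel flux triggered by added potassium and thallium sulfate stimulus; B-score of peak minus minimum fluorescence over baseline after thallium stimulus; more negative B-score means stronger Kir2.1 block with less thallium influx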
KCNK9 block: inhibitors of human KCNK9 two-pore domain potassium channel; Q9NPC2; B-score at 10 µM; HEK293 KCNK9, FluxOR thallium flux fluorescence; stronger effect = lower value; 310,000 tested, 1.2% active;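 active = ratio B-score over 3 SD below the library mean, with starting fluorescence within 5 SD of its mean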;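 also: negative B-score means less thallium flux so channel inhibition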
hERG rescue: hERG (human) protection from proarrhythmic block; Q12809; AID 1511; activation (rescue from dofetilide block), less the hit threshold, % at 10 µM; 310,000 tested, 0.51% active; CHO-hERG, FluxOR thallium flux, dofetilide IC70 present;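 active = activation above the mean of controls blocked by dofetilide plus 5 SD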;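 also: thallium influx through hERG after potassium depolarization seen as dye fluorescence rise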
KCNK3 inh: human KCNK3 channel inhibition, primary screen. CHO-KCNK3 thallium flux, FluxOR fluorescence; stronger effect = lower value. O14649. B-score at 10 µM. 340,000 tested, 0.84% active;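 active = B-score under library mean minus 4 SD, starting fluorescence ratio at most library mean plus 5 SD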;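 also: more negative B-score means stronger inhibition of thallium flux through KCNK3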
Target sequence (O14649 whole entry, looked up): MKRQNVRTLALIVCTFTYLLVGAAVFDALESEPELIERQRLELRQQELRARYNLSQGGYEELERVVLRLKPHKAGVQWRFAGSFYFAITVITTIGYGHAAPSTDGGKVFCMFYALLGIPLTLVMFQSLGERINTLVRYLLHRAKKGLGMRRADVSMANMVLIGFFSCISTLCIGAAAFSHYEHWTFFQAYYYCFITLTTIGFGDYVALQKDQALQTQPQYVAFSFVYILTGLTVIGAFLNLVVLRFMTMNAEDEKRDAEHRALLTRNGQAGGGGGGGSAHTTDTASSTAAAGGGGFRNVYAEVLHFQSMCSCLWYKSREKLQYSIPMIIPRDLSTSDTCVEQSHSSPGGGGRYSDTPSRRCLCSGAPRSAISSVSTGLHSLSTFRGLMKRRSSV
KCNQ1 pot: potentiators or activators of human KCNQ1 potassium channel | AID 2648 | P51787 | B-score at 10 µM | CHO-K1 KCNQ1, thallium flux FluxOR fluorescence; stronger effect = higher value | 310,000 tested, 0.35% active;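 active = fluorescence ratio B-score, a plate-corrected score, at least three library SD, with initial intensity B-score within 5 SD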
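assay system = KCNQ1-transfected CHO-K1 cells | medium = assay buffer with matched DMSO | probe or stimulus = depolarizing K+/Tl+ stimulus, K2SO4 and Tl2SO4 each 12.5 mM in 5x stock | dosing = single dose | incubation = dye 90 min, compound 20 min, room temperature | detection = kinetic FluxOR fluorescence, 10 s baseline plus 110 s post-stimulus | evaluation = ratio B score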
KCNK9 block conf: confirmation of human KCNK9 potassium channel inhibitors; inhibition, % at 10 µM; AID 492992; HEK293 KCNK9 cells, FluxOR thallium flux fluorescence; 4,900 tested, 43% active; shares compounds with KCNK9 block;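 active = thallium signal inhibited by more than 5 SD of the compound-free buffer control wells, on both duplicate plates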
Kir21 sel: mouse Kir2.1 off-target activity of KCNK9 modulators. shares compounds with KCNK9 block. Kir2.1 cells, FluxOR thallium flux fluorescence. inhibition, % at 10 µM. 4,900 tested, 4% active. AID 492993;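 active = thallium signal drop more than 5 SD beyond the mean of the no-compound control wells, seen in both duplicate plates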;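 also: signal is fluorescence rise after thallium addition divided by baseline fluorescence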
HEK293 Tl ctr: non-induced cell nonspecific activity of KCNK9 modulators | shares compounds with KCNK9 block | non-induced KCNK9-HEK293, FluxOR thallium flux | inhibition, % at 10 µM | 4,900 tested, 40% active | AID 492997;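 active = thallium signal drop beyond 5 SD of the untreated control mean, on both duplicate plates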
A number is an active result; i = inactive; nt = not tested or not shown.

SMILES | KCNQ1 block | Kir21 inh | KCNK9 block | hERG rescue | KCNK3 inh | KCNQ1 pot | KCNK9 block conf | Kir21 sel | HEK293 Tl ctr
Cc1ccc(-c2ccc(SCC(=O)N3CCc4ccccc43)nn2)cc1 | i | i | i | i | nt | i | nt | nt | nt
Clc1ccc(C2[C@H]3CN(Cc4cccnc4)[C@H](c4ccccc4)C34CC2(c2ccccc2)C4)cn1 (some centres not stated) | i | i | -9.8 | i | i | i | 30% | i | 35%
O=C(CCNc1cc(Cl)cc(Cl)c1)c1cccs1 | i | i | -8.7 | i | i | i | i | i | 38%
COc1ccc(CCn2c(-c3ccc(OC)cc3)nc3c(c(=O)c4ccccc4n3C)c2=O)cc1 | i | i | i | i | i | i | nt | nt | nt
O=C(c1ccc2c(c1)OCO2)C1CCCN(C(=O)c2cnn(Cc3ccccc3)c2)C1 (configuration not stated) | i | i | i | i | i | i | i | i | i
CC(=O)NC(CC(=O)OC(C)C(=O)Nc1ncc(Cl)cc1Cl)c1ccccc1 (configuration not stated) | i | i | i | i | i | i | nt | nt | nt
COc1ccc(CN(C)C(=O)c2ccc3c(=O)n4c(nc3c2)CCC4)cc1 | i | i | i | i | i | i | nt | nt | nt
CNc1oc(Cc2cccc3ccccc23)nc1C#N | i | i | i | i | i | i | nt | nt | nt
O=C(Nc1ccccn1)c1ccc(Cl)c(S(=O)(=O)N2CCCC2)c1 | i | i | i | i | i | i | nt | nt | nt
COc1ccc(NC(=O)CSc2nc3ccccc3nc2N2CCCC2)cc1 | i | i | i | i | i | i | i | i | i
CCOC(=O)C1CCCN(CC(O)COCc2ccccc2OC)C1 (configuration not stated) | i | i | i | i | i | i | i | i | i
COc1ccccc1C/C(N)=N/OC(=O)COc1ccc(C)cc1C | i | i | i | i | i | i | i | i | i
Cc1c(C(=O)N(C)C2CCCCC2)sc2ncnc(N3CCN(c4ccccc4)CC3)c12 | i | i | i | i | i | i | i | i | i
COc1cc(/C=C(/C#N)C(=O)NC(C)c2ccccc2)cc(OC)c1O (configuration not stated) | i | i | i | i | i | i | nt | nt | nt
CCc1ccc(/C=c2\s/c(=C\C(=O)C(C)(C)C)[nH]c2=O)cc1 | i | i | i | i | i | i | nt | nt | nt
N#Cc1c(Sc2ncc(C(F)(F)F)cc2Cl)nsc1C/C=N\OCc1ccccc1Br | i | i | i | i | i | i | i | i | i
Cc1ccc(NC(=O)COC(=O)c2csc3c2CCC(C)C3)cc1S(=O)(=O)N1CCCCC1 (configuration not stated) | i | i | -9.2 | i | i | i | 32% | i | i
Cc1cc(NC(=O)c2cc(-c3cccs3)nc3ccccc23)no1 | i | i | -9.63 | i | i | i | 37.5% | i | i
CC(C)C1=NN(C(=O)c2cccnc2)C(O)(C(F)(F)F)C1 (configuration not stated) | i | i | i | i | i | i | nt | nt | nt
CCCCOC(=O)Nc1cc(Cl)ccc1C | i | i | -13 | i | i | i | 32% | i | i
COCCn1c(SCc2nnc(-c3ccccc3)o2)nc2sc3c(c2c1=O)CCC3 | i | i | -11.2 | i | i | i | 37.0% | i | 32.5%
O=C(c1cc2sccc2n1Cc1ccc(F)cc1)N1CCCc2ccccc21 | i | i | -9.98 | i | i | i | 51.0% | i | 37.0%
COc1cccc(OCC(=O)N(C)Cc2nc(-c3cccc(C)c3)no2)c1 | i | i | i | i | i | i | i | i | i
CN(CCOc1ccccc1)C(=O)c1ccc(F)c(S(=O)(=O)N2CCOCC2)c1 | i | i | i | i | i | i | nt | nt | nt
CCOC(=O)/C(=N\Nc1cc(C(F)(F)F)ccc1Cl)N(CC)CC | i | i | -13 | i | i | i | 54% | i | 42%
SMILES | KCNQ1 block | Kir21 inh | KCNK9 block | hERG rescue | KCNK3 inh | KCNQ1 pot | KCNK9 block conf | Kir21 sel | HEK293 Tl ctr
CN(Cc1ccccc1F)c1nc(-c2cccnc2)nc2ccccc12 | i | i | -8.2 | i | i | i | 31% | i | 28%
CCOc1ccccc1N1CCN(S(=O)(=O)c2ccc(Cl)s2)CC1 | i | i | i | i | i | i | i | i | i
CCc1cccc(NC(=O)c2cccc3c2C(=O)N(CC2CCCO2)C3)c1 (configuration not stated) | i | i | i | i | i | i | nt | nt | nt
Cc1c(Cl)cccc1N1C(=O)CC(NNC(=O)c2ccc3c(c2)OCO3)C1=O (configuration not stated) | nt | nt | nt | nt | i | nt | nt | nt | nt
Cc1c(Cl)cccc1NC(=S)N1CCCCCC1 | i | i | i | i | i | i | nt | nt | nt
COc1ccc(NC(=O)C2CCN(C(=O)Nc3ccccc3)CC2)cc1S(=O)(=O)N(C)C | nt | nt | nt | nt | i | nt | nt | nt | nt
COc1ccc(/C=C2\SC(=S)N(CCC(=O)Nc3ccccc3C(=O)O)C2=O)cc1 | i | i | i | i | i | i | i | i | i
Brc1ccc(Oc2ncc(CN3CCN(c4ccccc4)CC3)s2)cc1 | i | i | i | i | i | i | i | i | i
CCSc1nc2ccccc2n1C(=O)c1ccc(S(=O)(=O)N2CCCCCC2)cc1 | i | i | i | i | i | i | i | i | i
Cc1cc(C)c(O)c(-c2n[nH]c3c2C(c2cccc(O)c2)N(Cc2ccco2)C3=O)c1 (configuration not stated) | i | i | -11 | i | i | i | 58% | i | 41%
OCC1(CCc2ccccc2)CCN(Cc2ccc(OC(F)F)cc2)CC1 | i | i | i | i | i | i | nt | nt | nt
CC(C)(C)c1ccc(C(=O)N2CCCC2)s1 | i | i | i | i | i | i | nt | nt | nt
CC(C)(C)NC(=S)NC(=O)C12CC3CCC(CC(C3)C1)C2 | i | i | i | i | i | i | i | i | i
CCCN1C(=O)C(Cc2nc3ccccc3c(=O)n2-c2ccccc2)c2ccccc21 (configuration not stated) | i | i | i | i | i | i | nt | nt | nt
COc1ccc(Cl)cc1NC(=O)C(C)OC(=O)C1=NNC(=O)CC1 (configuration not stated) | nt | nt | nt | nt | i | nt | nt | nt | nt
Cc1cc(/N=C/C=C2/N(C)c3ccccc3C2(C)C)n(CCC#N)n1 | nt | nt | nt | nt | i | nt | nt | nt | nt
CCC[C@@H]1CCCO[C@@](C(=O)NCc2ccc(S(C)(=O)=O)cc2)(C(F)(F)F)C1 | i | i | i | i | i | i | nt | nt | nt
O=[N+]([O-])c1ccc(N/N=C\c2cccn2-c2ccccc2)nc1 | i | i | -12 | i | -9.8 | i | 65% | i | 62%
COc1cc(/C=C2\SC(=S)N(CCC(=O)Nc3ccccn3)C2=O)cc(OC)c1OC | i | i | -8.26 | i | i | i | i | i | i
CC(NC(=O)Nc1nnc(C(F)(F)F)s1)N1C(=O)C2C3C=CC(C3)C2C1=O (configuration not stated) | i | i | i | i | i | i | nt | nt | nt
Oc1ccc(N=Nc2ccc3c(c2)OCCO3)c2ncccc12 | i | i | i | 29 | i | 15 | i | i | i
